In ChEMBL document CHEMBL3826889, “Symmetrical bis-tertiary amines as novel CXCR4 inhibitors” (2016):

What was measured:
[1] = molecular target: C-X-C chemokine receptor type 4 (Homo sapiens) (UniProt P61073); test: Displacement of biotinylated TN14003 from CXCR4 CXCL12 binding domain in human MDA-MB-231 cells preincubated for 10 mins followed by biotinylated TN14003 addition measured after 30 mins using streptavidin-conjugated rhodamine by fluorescence microscopic analysis; format: cell-based
Method in brief: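 MDA-MB-231 cells, 2 × 10^4 per well, seeded 2 days prior. Compound at 1, 10, 100 or 1000 nM for 10 min at room temperature, then fixed in 4% ice-cold paraformaldehyde and rehydrated in PBS. Then 0.05 μg/mL biotinylated TN14003 for 30 min at RT, PBS washes, streptavidin-rhodamine (1:150) for 30 min at RT. Fluorescence microscopy. EC = lowest concentration giving significant fluorescence reduction vs control; semi-quantitative.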

MDA-MB-231 = test: Inhibition of […]-induced invasion of human MDA-MB-231 cells at 100 nM after 22 hrs by hematoxylin/eosin-staining based matrigel assay; format: functional; conditions: MDA-MB-231, 22 h
Method in brief: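 Invasion chambers with Matrigel-coated 8 μm pore support. MDA-MB-231 cells treated with compound at 100 nM before seeding in the top chamber; CXCL12α at 200 ng/mL in the bottom chamber as chemoattractant. Incubation 22 h, humidified. Non-invading cells swabbed off; invaded cells fixed in methanol and H&E-stained, then counted to give percent invasion.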

Mus musculus = test: Antiinflammatory activity against carrageenan-induced paw edema in C57BL/6J mouse assessed as inhibition of edema volume at 300 ug/kg, ip daily administered 30 mins post carrageenan-challenge measured post 2 hrs of last injection; format: functional
Method in brief: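 Acute paw inflammation in female C57BL/6J mice: 50 μL λ-carrageenan (1% w/v in saline) injected s.c. into one hind paw, saline into the contralateral paw. Dosing i.p. daily from 30 min after challenge, in 10% DMSO / 90% of 45% (2-hydroxypropyl)-β-cyclodextrin in PBS; vehicle controls. Sacrifice at 74 h post-challenge, 2 h after last dose. Paw thickness by caliper; edema = injected minus contralateral. Suppression % vs vehicle group; 5 mice/group.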

Sequence of C-X-C chemokine receptor type 4 (Homo sapiens) (P61073 whole entry, the tested form may be a part): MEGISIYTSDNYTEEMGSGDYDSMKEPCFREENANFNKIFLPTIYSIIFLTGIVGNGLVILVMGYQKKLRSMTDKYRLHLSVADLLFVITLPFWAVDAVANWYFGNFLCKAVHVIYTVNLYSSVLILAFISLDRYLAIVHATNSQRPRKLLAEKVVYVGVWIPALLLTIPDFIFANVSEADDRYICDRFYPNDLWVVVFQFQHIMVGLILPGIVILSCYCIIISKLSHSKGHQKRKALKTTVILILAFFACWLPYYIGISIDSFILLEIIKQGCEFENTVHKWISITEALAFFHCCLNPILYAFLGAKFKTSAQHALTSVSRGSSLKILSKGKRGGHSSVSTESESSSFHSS

CN(Cc1ccc(F)cc1)Cc1ccc(CN(C)Cc2ccc(F)cc2)cc1
EC [1]: > 1000 nM

c1cc(CN2CCCC2)ccc1CN1CCCC1
EC [1]: 1000 nM

CN(Cc1ccc(CN(C)Cc2cccc(Cl)c2)cc1)Cc1cccc(Cl)c1
EC [1]: 1000 nM

CN(Cc1ccc(CN(C)Cc2cccnc2)cc1)Cc1cccnc1
EC [1]: > 1000 nM

c1cc(CN2CCCNCCNCCCNCC2)ccc1CN1CCCNCCNCCCNCC1 [PLERIXAFOR]
inhibition at 0.1 µM (MDA-MB-231): 62%
EC [1]: 1000 nM

CN(Cc1ccncc1)Cc1ccc(CN(C)Cc2ccncc2)cc1
EC [1]: > 1000 nM

CN(Cc1ccc(CN(C)Cc2ccccn2)cc1)Cc1ccccn1
EC [1]: > 1000 nM

CN(Cc1ccc(CN(C)c2ccc(F)cc2)cc1)c1ccc(F)cc1
inhibition at 0.1 µM (MDA-MB-231): 66.4%
EC [1]: 100 nM

CN(Cc1ccc(CN(C)Cc2ccccc2F)cc1)Cc1ccccc1F
EC [1]: > 1000 nM

CCN(Cc1ccccc1)Cc1ccc(CN(CC)Cc2ccccc2)cc1
EC [1]: 1000 nM

CN(Cc1ccc(CN(C)c2ccccc2)cc1)c1ccccc1
EC [1]: 1000 nM

c1cc(CN2CCOCC2)ccc1CN1CCOCC1
EC [1]: > 1000 nM

N=C(N)NCCC[C@@H]1NC(=O)[C@H](Cc2ccc(O)cc2)NC(=O)[C@H]2CCCN2C(=O)[C@@H](CCCCN)NC(=O)[C@@H](CCCCN)NC(=O)[C@H](CCCNC(=N)N)NC(=O)[C@H](Cc2ccc(O)cc2)NC(=O)[C@H](NC(=O)[C@@H](Cc2ccc3ccccc3c2)NC(=O)[C@H](CCCNC(=N)N)NC(=O)[C@@H](CCCNC(=N)N)NC(=O)c2ccc(F)cc2)CSSC[C@H](C(=O)N[C@H](CCCNC(=N)N)C(N)=O)NC(=O)[C@@H](CCCNC(N)=O)NC1=O (stereo in doubt)
inhibition in vivo at 0.3 mg/kg (Mus musculus): 48%

COc1cccc(CN(C)Cc2ccc(CN(C)Cc3cccc(OC)c3)cc2)c1
inhibition at 0.1 µM (MDA-MB-231): < 50%
EC [1]: 10 nM

c1cc(CN2CCCCC2)ccc1CN1CCCCC1
inhibition at 0.1 µM (MDA-MB-231): < 50%
EC [1]: 10 nM

c1ccc(CN(Cc2ccc(CN(Cc3ccccc3)CC3CC3)cc2)CC2CC2)cc1
EC [1]: 1000 nM

CN(Cc1ccc(CN(C)Cc2ccccc2Cl)cc1)Cc1ccccc1Cl
EC [1]: > 1000 nM

CN(Cc1ccc(CN(C)Cc2cccc(F)c2)cc1)Cc1cccc(F)c1
EC [1]: > 1000 nM
